Assay outcomes as filed in PubChem BioAssay.
Only some compounds are listed: those with a hit (about 2.1% of all), similar ones and a draw of the others.
EWS-Fli block = inhibitors of EWS/Fli oncoprotein transcriptional activity; inhibition, % at 12.6 µM; 0.67% of 350,000 active; A673 NR0B1-luciferase reporter, viability-normalised; AID 651661;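 active means mean inhibition of at least 50% after viability correction, with every replicate also passing that limit; inconclusive means mean reaches 50% but only one of two replicates passes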;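 further: firefly luciferase signal divided by Alamar Blue viability fluorescence both relative to DMSO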
aSyn UTR inh = 5' untranslated region of α-synuclein, MLPCN primary screen; alpha-synuclein 5'UTR reporter, inhibitor activity; inhibition, % (tested at 7.5 µM); 0.82% of 300,000 active; in the data active means inhibition above about 60%; inconclusive means no clear call, values can overlap the other calls;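 further: H4 neuroglioblastoma cells stably carrying SNCA 5'UTR luciferase fusion; 0% = DMSO wells and 100% = positive control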
FN deposit inh = fibronectin deposition inhibition. AH1F fibroblasts, Alexa488-fibronectin deposition fluorescence, overnight. inhibition, % at 12.6 µM. 0.086% of 350,000 active. AID 743247;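 active means mean inhibition across replicates of 30% or more, regardless of how many single replicates reach that level; inconclusive means mean under 30% yet at least half of replicates reach 30%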;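 further: positive control wells lacked labelled fibronectin entirely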
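Assay system: AH1F fibroblast monolayer, labelled fibronectin deposition. Amount: 10000 cells per well. Also added: labelled fibronectin 24 nM. Compound: single-point pinned compound. Incubation: cell attachment 1 h, compound and FN exposure overnight. Detection: fluorescence after three HBSS washes, excitation 485 nm, emission 525 nm. Read-out: inhibition of fibronectin deposition signal.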
PAX8 inh HTS = inhibitors of PAX8 transcriptional activity in RMG-I cells; RMG-I TPO-luciferase reporter, SteadyGlo, 24 h; inhibition, % at 12.6 µM; 1.2% of 360,000 active;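 active means mean replicate inhibition at least 60% with every replicate also reaching 60%; inconclusive means only one of the two criteria is met; inactive means mean below 60% and not all replicates reaching 60%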;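 further: luciferase light reporting Pax8 driven TPO promoter activity; plate controls were median of neutral control wells for no effect and mitoxantrone controls for full effect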
EBV LMP1 NFkB = inhibitors of Epstein-Barr LMP1-induced NF-kappaB reporter; inhibition, % at 12.5 µM; LMP1-induced NF-kappaB luciferase reporter cells, luminescence; AID 504558; 0.69% of 350,000 active; in the data active means inhibition above about 41%; inconclusive means no clear call, values can overlap the other calls;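 further: 0% = neutral control wells and 100% = reference inhibitor control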
Shn3 inh set2 = reduces Shn3 3'UTR luciferase signal in osteoblasts; Clone20 osteoblast Shn3 3'UTR firefly luciferase, 24 h; inhibition, % at 12.5 µM; 0.52% of 360,000 active;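 active means mean inhibition of at least 75% with every replicate also reaching 75%; inconclusive means mean inhibition at least 75% but some replicate below; inactive means mean inhibition below 75%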;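 further: 0% = median of neutral control wells and 100% = pilot-screen positive control compound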
Starred values were filed as active, the others as inactive; ? = inconclusive; · = no result given.

SMILES	EWS-Fli block	aSyn UTR inh	FN deposit inh	PAX8 inh HTS	EBV LMP1 NFkB	Shn3 inh set2
COCC(=O)N1CCC2(CC1)CN(C(=O)COC)[C@H](CO)c1c2c2ccc(OC)cc2n1C	0	·	·	·	·	·
CC(=O)c1cccc(-c2ccnc3c2CC(C(=O)NCc2ccc(F)c(F)c2)O3)c1 (stereo unspecified)	65*	·	0	?	·	20
COc1cccc(S(=O)(=O)N[C@@H]2CC[C@H](CC(=O)NC3Cc4ccccc4C3)O[C@@H]2CO)c1	-2	·	-11	20	·	·
CN1c2ccc(-c3cccc(C#N)c3)cc2[C@H]2[C@H](CCN2S(=O)(=O)c2ccccc2F)[C@H]1CO	22	·	6	102*	·	·
COCCCN=C1NN=C(c2cc(C)n(Cc3ccco3)c2C)CS1	54*	94*	16	-35	8	-13
O=C(NCc1ccco1)C1Cc2c(-c3cccc(F)c3)ccnc2O1 (stereo unspecified)	54*	·	13	31	·	21
COc1cc(/C=C/c2nc3ccccc3s2)cc(OC)c1O	-2	-69	1	-96	7	-40
Cc1ccc2c(c1)[C@H]1[C@H](CO2)[C@H](c2ccccc2)[C@]2(C)C(=O)Nc3cc(F)c(F)cc3C(=O)N12	59*	·	11	6	19	-6
O=C(Cc1csc(Nc2nc(=S)[nH]c3ccccc23)n1)NCc1ccc(Cl)cc1	19	-28	·	·	-7	10
O=C(N/C(=C/c1ccc(Br)cc1)C(=O)N1CCOCC1)c1ccc(Br)o1	·	2	-5	13	61*	-2
O=C(Cn1ncc(Cl)c(Cl)c1=O)NC1CCS(=O)(=O)C1 (stereo unspecified)	1	-16	16	27	-1	3
COc1ccc(/C=N/NC(=O)c2ccncc2)cc1COc1ccc(NC(C)=O)cc1	10	80*	5	24	·	·
O=C(N[C@@H]1CC[C@H](CCNS(=O)(=O)c2ccccc2Cl)O[C@H]1CO)c1ccc(F)cc1	3	·	-5	2	·	·
COc1ccc(/C=N/Nc2cc(N3CCCC3)nc(N3CCCC3)n2)cc1	6	12	17	68*	-90	78
C[C@@H](NC(=O)[C@H]1[C@H](CO)[C@H]2Cn3c(ccc(C4=CCCCC4)c3=O)[C@@H]1N2)c1ccccc1	1	·	·	3	·	·
Oc1ccc(C[C@@H](CN2CCC[C@@H]2CN2C(=S)NC[C@@H]2Cc2ccccc2)N2C[C@H](Cc3ccccc3)N(CCc3ccccc3)C2=S)cc1	16	·	-2	20	·	4
Cc1ccc(S(=O)(=O)Nc2cccc3c2O[C@@H](CN(C)Cc2ccc(Oc4ccccc4)cc2)[C@@H](C)CN([C@H](C)CO)C3=O)cc1	-12	·	·	90*	·	·
Cc1ccc(S(=O)(=O)N(C)C[C@H]2OCCCC[C@H](C)Oc3ccc(NS(=O)(=O)c4cccs4)cc3C(=O)N([C@H](C)CO)C[C@@H]2C)cc1	1	·	-2	72*	·	·
C[C@H](CO)N1C[C@H](C)[C@H](CN(C)C(=O)C2CC2)Oc2ncc(-c3ccccc3F)cc2C1=O	-21	·	·	·	·	·
C[C@@H]1CCCCO[C@@H](CN(C)CC2CCCCC2)[C@H](C)CN([C@@H](C)CO)C(=O)c2cc(NC(=O)Nc3cccc4ccccc34)ccc2O1	94*	·	·	19	·	·
O=C1/C(=C/c2ccncc2)CCC/C1=C\c1ccncc1	71*	-101	1	71*	85*	72
CC(C)(C)c1ccc(C(=O)c2c[nH]c(C(=O)NCc3cccnc3)c2)cc1	·	-38	2	·	-30	26
CCc1ccc(S(=O)(=O)/N=C2/C=C(Sc3ncn[nH]3)C(=O)c3ccccc32)cc1	·	·	·	·	24	98*
Nc1c(C(=O)Nc2ccc(Cl)c(C(=O)O)c2)sc2nc3c(cc12)CCCC3	·	5	·	9	9	-84
CCOc1ccc2c(c1)/C(=C(\C(Cl)=C(Cl)Cl)[N+](=O)[O-])N2	8	5	·	2	-2	13
SMILES	EWS-Fli block	aSyn UTR inh	FN deposit inh	PAX8 inh HTS	EBV LMP1 NFkB	Shn3 inh set2
Oc1cc(-c2ccncc2)cc2cccnc12	13	·	24	6	-3	89*
O=C(/C=C/Nc1ccc(Br)cc1F)c1ccco1	73*	?	2	-89	39	18
CCCCCc1ccc(OCCC[n+]2ccccc2)c(CCCCC)c1	38	3	-5	96*	25	?
CO[C@@H]1CN(C)C(=O)c2ccc(NC(=O)C3CC3)cc2OC[C@H](C)N(Cc2ccncc2)C[C@@H]1C	-2	·	-9	8	·	·
C[C@H](CO)N1C[C@H](C)[C@H](CN(C)Cc2ccc(-c3ccccc3)cc2)Oc2ccc(NC(=O)NC3CCCCC3)cc2CC1=O	3	·	·	16	·	·
O=C(/C=C/Nc1cccc(F)c1)c1ccco1	·	-264	·	·	-39	-81
CN(C)c1ccnc2sc(C(N)=O)c(N)c12	·	36	·	·	56*	10
CCOc1ccccc1C(=O)NC1CC2CCCC(C1)N2Cc1nnnn1Cc1ccco1 (stereo unspecified)	·	1	4	4	57*	34
COc1ccc(S(=O)(=O)N[C@@H]2C=C[C@H](CC(=O)N3CCN(c4ccccc4)CC3)O[C@H]2CO)cc1	4	·	·	-2	·	·
CC(C)NC(=O)N1C[C@@H]2[C@H](c3ccccc31)[C@@H](CO)N2C(=O)Nc1cccc(F)c1	3	·	·	-8	·	·
Cc1noc(C)c1S(=O)(=O)Nc1ccc2c(c1)C(=O)N([C@H](C)CO)C[C@@H](C)[C@H](CN(C)C(=O)Nc1ccc(C(F)(F)F)cc1)OCCCC[C@@H](C)O2	12	·	·	87*	·	·
Oc1ccc(N=Nc2ccc3c(c2)OCCO3)c2cccnc12	23	104*	8	59	60*	93*
CC(C)(C)c1cc[n+](C2=C([O-])c3ccccc3C(=O)/C2=N\S(=O)(=O)c2cccs2)cc1	18	69*	7	51	·	30
Cc1ccc(-c2cc(C(=O)Nc3ccc(S(=O)(=O)Nc4cc(C)on4)cc3)c3ccccc3n2)c(C)c1	·	5	·	·	4	-6
Cn1cccc1/C=N/n1c(-c2ccc(Cl)cc2Cl)n[nH]c1=S	·	5	·	·	84*	-17
COCCOC(=O)N1C(=O)[C@@]2(c3cc(C#CCCO)ccc31)[C@H](C(=O)N1CCN(c3ncccn3)CC1)[C@H]1C(=O)O[C@H](c3ccccc3)[C@H](c3ccccc3)N1[C@@H]2c1ccccc1OCCO	-6	·	·	·	·	·
Nc1cc(=O)[nH]c(SCCSc2cc(Cl)ccc2Cl)n1	5	50	4	3	51*	1
COC(=O)C(CC#Cc1ccc2c(c1)[C@]1(C(=O)N2)[C@H](C(=O)N2CCN(c3ncccn3)CC2)[C@H]2C(=O)O[C@H](c3ccccc3)[C@H](c3ccccc3)N2[C@@H]1c1ccc(OCCO)cc1)C(=O)OC	?	·	·	14	·	·
COc1ccc(S(=O)(=O)N(C)C[C@@H]2Oc3ccc(NC(=O)Nc4cccc5ccccc45)cc3C(=O)N([C@@H](C)CO)C[C@@H]2C)cc1	12	·	7	·	·	·
C[C@H]1CN([C@@H](C)CO)C(=O)c2cccc(NC(=O)C3CC3)c2O[C@H]1CN(C)C(=O)Nc1ccccc1	-12	·	·	-6	·	·
O=C(c1nn2c(C(F)(F)F)cc(-c3ccco3)nc2c1Br)N1CCCc2ccccc21	·	93*	·	·	3	25
CCC(=O)N1[C@H](CO)[C@H](c2ccc(-c3ccccc3OC)cc2)C12CN(C(C)=O)C2	-3	·	·	·	·	·
Cc1ccc(S(=O)(=O)Nc2ccc3c(c2)CC(=O)N([C@H](C)CO)C[C@@H](C)[C@@H](CN(C)C(=O)Nc2ccc4c(c2)OCO4)O3)cc1	-5	·	-7	2	·	·
